As a reminder, the IC50 is the concentration at which inhibition is half-maximal. Read a high IC50 as weaker potency in that assay.

Here are results for 35 compounds from ChEMBL document CHEMBL1821580, “Design, synthesis and bioevaluation of novel candidate selective estrogen receptor modulators” (Eur J Med Chem, 2011).

Calls of active or inactive are those of the source. No cut-off for these calls is given here. A value given as a limit tells only on which side of the number the result lay.

The subject of one experiment is L1210. As to the kind of experiment: Cytostatic activity against mouse L1210 cells after 2 days by coulter counter assay. In kind it is functional, cell-based. Particulars: L1210, 48 h. In outline:
(§1)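 Tumor cells seeded in 96-well plates and exposed to a range of compound concentrations. Exposure was 2 days for L1210 and 3 days for Molt4/C8 and CEM. Cell number was counted on a Coulter particle counter. IC50 is the concentration inhibiting proliferation by 50%. Run in triplicate.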

The subject of another experiment is MOLT-4. Put plainly: Cytostatic activity against human Molt4/C8 cells after 3 days by coulter counter assay. Format: functional, cell-based. The settings on record: MOLT-4, 72 h. In outline: as §1
A further experiment deals with CCRF-CEM. Put plainly: Cytostatic activity against human CEM cells after 3 days by coulter counter assay. Format: functional, cell-based. The settings on record: 72 h. In outline:
as §1

For another experiment, the system named is MCF7. Put plainly: Cytotoxicity activity against human MCF7 cells by MTS assay. Format: functional, cell-based. In outline:
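MCF-7 cells in DMEM with 10% heat-inactivated FBS, seeded at 30,000 cells/well in 24-well plates. After compound treatment, viability was read by MTS assay (CellTiter 96 AQueous). Run in triplicate.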
Background: Tetrazolium dyes change colour on reduction, which living cells bring about.

Experiment [1] addresses T1, Estrogen receptor (Homo sapiens) (UniProt P03372).
T1 sequence (whole entry): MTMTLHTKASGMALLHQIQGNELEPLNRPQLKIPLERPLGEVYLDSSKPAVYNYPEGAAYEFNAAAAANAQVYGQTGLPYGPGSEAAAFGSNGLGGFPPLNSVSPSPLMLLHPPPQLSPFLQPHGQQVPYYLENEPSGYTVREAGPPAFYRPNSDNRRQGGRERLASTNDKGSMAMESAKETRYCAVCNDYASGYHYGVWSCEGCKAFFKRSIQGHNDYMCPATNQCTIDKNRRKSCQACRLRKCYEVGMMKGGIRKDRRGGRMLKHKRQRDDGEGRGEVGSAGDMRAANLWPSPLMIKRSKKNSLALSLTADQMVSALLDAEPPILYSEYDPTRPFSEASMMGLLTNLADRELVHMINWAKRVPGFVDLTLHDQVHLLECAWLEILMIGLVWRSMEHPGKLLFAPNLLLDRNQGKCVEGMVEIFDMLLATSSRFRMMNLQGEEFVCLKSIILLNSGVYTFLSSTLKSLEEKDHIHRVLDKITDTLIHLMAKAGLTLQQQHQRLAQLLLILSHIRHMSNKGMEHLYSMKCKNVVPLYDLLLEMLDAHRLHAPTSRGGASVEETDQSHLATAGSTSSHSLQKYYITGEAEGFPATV
Put plainly: Binding affinity to estrogen receptor alpha in human MCF7 cells assessed as NR peptide-ERalpha complex formation at 25 uM by colorimetric ELISA. In kind it is cell-based.

Experiment [2] concerns the target T1, Estrogen receptor (Homo sapiens). Put plainly: Binding affinity to estrogen receptor alpha in human MCF7 cells assessed as NR peptide-ERalpha complex formation at 2.5 uM by colorimetric ELISA. Format: cell-based.

Turning to `Cc1ccc(C(c2c(O)ccc3ccccc23)N2CCC(O)CC2)cc1` (single isomer, unassigned; (-)), the IC50 was found to be 44 µM with L1210, 39 µM in the experiment with MOLT-4 and 29 µM in the experiment with CCRF-CEM.

In the case of `COc1ccc(C(c2c(O)ccc3ccccc23)N2CCC(OC(C)=O)CC2)cc1` (single isomer, unassigned; (+)), the IC50 in the experiment with L1210 was determined as 43 µM; with MOLT-4 it was 42 µM; in the experiment with CCRF-CEM, 22 µM.

With `COc1ccc(C(c2c(O)ccc3ccccc23)N2CCC(O)CC2)cc1OC` (single isomer, unassigned; (-)), the IC50 with L1210 amounted to 50 µM; in the experiment on MOLT-4, 18 µM; with CCRF-CEM it was 25 µM.

In the experiment on MCF7, `CC/C(=C(\c1ccccc1)c1ccc(OCCN(C)C)cc1)c1ccccc1` [TAMOXIFEN] showed an IC50 of 31 µM. In other words, the double-digit micromolar range.

Consider `CC(=O)OC1CCN(C(c2ccc(C)cc2)c2c(O)ccc3ccccc23)CC1` (single isomer, unassigned; (+)), for which the half-inhibitory concentration (IC50) with L1210 was determined as 45 µM; with MOLT-4, 47 µM; in the experiment with CCRF-CEM it was 35 µM.

For `Oc1ccc2ccccc2c1Cc1ccc(OCCN2CCCC2)cc1`, in the experiment with MCF7, half-maximal inhibition (IC50) was put at 6.71 µM.

With `CC(=O)OC1CCN(C(c2ccc(Cl)cc2)c2c(O)ccc3ccccc23)CC1` (single isomer, unassigned; (+)), the results for the IC50 in the experiment with L1210, in the experiment on MOLT-4 and in the experiment on CCRF-CEM were 41 µM, 35 µM and 28 µM, respectively.

In turn, `Oc1ccc2ccccc2c1Cc1ccc(OCCN2CCCCCC2)cc1` yielded an IC50 in the experiment on MCF7 of 6.21 µM. This lies in the single-digit micromolar range.

For the compound `Oc1ccc2ccccc2c1C(c1ccc2c(c1)OCO2)N1CCC(O)CC1` (single isomer, unassigned; (-)), the IC50 amounted to 45 µM in the experiment on L1210, 44 µM in the experiment on MOLT-4 and 37 µM with CCRF-CEM.

On to `CC(=O)OC1CCN(C(c2ccccn2)c2c(O)ccc3ccccc23)CC1` (configuration not stated), for which the concentration for half-maximal inhibition (IC50) with L1210 was 92 µM; in the experiment with MOLT-4, 49 µM; with CCRF-CEM, 55 µM.

Regarding `COc1ccc(C(c2c(O)ccc3ccccc23)N2CCC(OC(C)=O)CC2)cc1OC` (single isomer, unassigned; (+)), the IC50 in the experiment on L1210 is 48 µM; in the experiment with MOLT-4 it was 12 µM; in the experiment with CCRF-CEM it was 24 µM.

On to `Oc1ccc2ccccc2c1C(c1ccc(Cl)c(Cl)c1)N1CCC(O)CC1` (configuration not stated), for which the IC50 is 43 µM with L1210, 36 µM with MOLT-4 and 17 µM in the experiment with CCRF-CEM.

For the compound `CC(=O)OC1CCN(C(c2ccc(F)cc2)c2c(O)ccc3ccccc23)CC1` (single isomer, unassigned; (+)), the IC50 was determined as 45 µM in the experiment with L1210, 40 µM with MOLT-4 and 27 µM with CCRF-CEM.

In turn, `Oc1ccc2ccccc2c1C(c1ccc(OCCN2CCCC2)cc1)N1CCC(O)CC1` (racemic) gave an IC50 in the experiment on MCF7 of 37.5 µM.

Compound `Oc1ccc2ccccc2c1Cc1ccc(OCCN2CCCCC2)cc1` displayed an IC50 in the experiment on MCF7 of 6.82 µM.

In the experiment on MCF7, `CCN(CC)CCOc1ccc(Cc2c(O)ccc3ccccc23)cc1` displayed an IC50 of 6.2 µM.

For the compound `CC(C)N(CCOc1ccc(Cc2c(O)ccc3ccccc23)cc1)C(C)C`, the IC50 with MCF7 was 7.54 µM.

In the case of `CC(=O)OC1CCN(C(c2ccc(Cl)c(Cl)c2)c2c(O)ccc3ccccc23)CC1` (single isomer, unassigned; (+)), the IC50 in the experiment with L1210 was 31 µM; in the experiment with MOLT-4, 34 µM; with CCRF-CEM, 15 µM.

Compound `Oc1ccc2ccccc2c1C(c1ccc(OCCN2CCOCC2)cc1)N1CCC(O)CC1` (racemic) showed an IC50 with MCF7 of 424 µM.

In the experiment with MCF7, `CCN(CC)CCOc1ccc(C(c2c(O)ccc3ccccc23)N2CCC(O)CC2)cc1` (racemic) showed an IC50 of 19 µM.

Turning to `CC1CCN(CCOc2ccc(Cc3c(O)ccc4ccccc34)cc2)CC1`, in the experiment with MCF7, the IC50 came to 4.38 µM. Besides, the result in experiment [1] and in experiment [2] was Active.

As to `Oc1ccc2ccccc2c1C(c1ccccc1)N1CCC(O)CC1` (configuration not stated), the IC50 with L1210 was determined as 50 µM; with MOLT-4, 43 µM; with CCRF-CEM it was 36 µM.

With `Oc1ccc2ccccc2c1Cc1ccc(OCCN2CCOCC2)cc1`, the IC50 with MCF7 was greater than 25 µM.

As for `CC(=O)OC1CCN(C(c2ccccc2)c2c(O)ccc3ccccc23)CC1` (single isomer, unassigned; (+)), the IC50 in the experiment on L1210 was 58 µM; with MOLT-4 it was 38 µM; in the experiment on CCRF-CEM, 31 µM.

For the compound `CC(=O)OC1CCN(C(c2ccncc2)c2c(O)ccc3ccccc23)CC1` (single isomer, unassigned; (-)), the IC50 was 80 µM in the experiment on L1210, 59 µM in the experiment with MOLT-4 and 79 µM with CCRF-CEM.

Turning to `Oc1ccc2ccccc2c1C(c1ccc(OCCN2CCCCC2)cc1)N1CCC(O)CC1` (racemic), the IC50 with MCF7 was 36.4 µM.

`CC(=O)OC1CCN(C(c2ccc3c(c2)OCO3)c2c(O)ccc3ccccc23)CC1` (configuration not stated): the IC50 came out at 48 µM with L1210, 69 µM in the experiment with MOLT-4 and 51 µM with CCRF-CEM.

Regarding `CN(C)CCOc1ccc(Cc2c(O)ccc3ccccc23)cc1`, the midpoint of inhibition in the experiment with MCF7, the IC50, lay at 10.2 µM.

As to `Oc1ccc2ccccc2c1C(c1ccccn1)N1CCC(O)CC1` (single isomer, unassigned; (+)), the IC50 came out at 118 µM in the experiment on L1210, 52 µM with MOLT-4 and 54 µM with CCRF-CEM.

As to `COc1ccc(C(c2c(O)ccc3ccccc23)N2CCC(O)CC2)cc1` (configuration not stated), the IC50 in the experiment with L1210 was 42 µM; in the experiment on MOLT-4, 35 µM; in the experiment on CCRF-CEM, 14 µM.

Turning to `Oc1ccc2ccccc2c1C(c1ccc(Cl)cc1)N1CCC(O)CC1` (single isomer, unassigned; (-)), the values for the IC50 in the experiment on L1210, in the experiment with MOLT-4 and in the experiment with CCRF-CEM were 46 µM, 33 µM and 19 µM, respectively.

On to `Oc1ccc2ccccc2c1C(c1ccncc1)N1CCC(O)CC1` (single isomer, unassigned; (+)), for which the IC50 amounted to 154 µM with L1210, 107 µM in the experiment on MOLT-4 and 133 µM in the experiment with CCRF-CEM.

Consider `Oc1ccc2ccccc2c1C(c1ccc(F)cc1)N1CCC(O)CC1` (single isomer, unassigned; (-)), for which the IC50 was determined as 44 µM in the experiment with L1210, 41 µM in the experiment with MOLT-4 and 24 µM in the experiment on CCRF-CEM.

With `CC(C)N(CCOc1ccc(C(c2c(O)ccc3ccccc23)N2CCC(O)CC2)cc1)C(C)C` (racemic), the IC50 in the experiment on MCF7 was 52.3 µM.

For `CN(C)CCOc1ccc(C(c2c(O)ccc3ccccc23)N2CCC(O)CC2)cc1` (racemic), in the experiment on MCF7, the IC50 was 22.6 µM.
